The record followed here is the EternaBench riboswitch data.

For the data set, the system named is MS2 coat protein. Nature of the data set: apparent Kd, MS2 coat protein; higher = weaker binding; RNA-MaP array; FMN 200 µM where present. In outline: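 The titrant was SNAP-549-labelled MS2 coat protein, run from 0.7 or 1.5 nM in doubling steps to 3 µM. It was applied to designs transcribed by stalled E. coli RNA polymerase on Illumina sequencing-chip clusters, without ligand first and then with constant ligand, in 100 mM Tris-HCl pH 7.5, 80 mM KCl, 4 mM MgCl2, BSA, DTT, yeast tRNA and Tween-20. The apparent Kd is the median of filtered per-cluster binding-curve fits, with green signal normalised to red-channel RNA signal and control-cluster median Fmax.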

The mark [1] stands for this setting: designed as: ON switch for flavin mononucleotide, no ligand.
The mark [2] stands for this setting: ligand present: flavin mononucleotide, designed as: ON switch for flavin mononucleotide.
[3] abbreviates: designed as: OFF switch for flavin mononucleotide, no ligand.
Setting [4] is: ligand present: flavin mononucleotide, designed as: OFF switch for flavin mononucleotide.

Consider “GUAGCAUGAUUAGGAUAUUCAGCGAGUAGAUUGACAUGAGGAUCACCCAUGUGGCGAAAGCCGAGGGAGAAGGGAUGAUGCUAC”, for which the “apparent Kd” value is, setting by setting: under setting [1], 34.9 nM; under setting [2], 25 nM.

For “UUUUGGUCAGGAUAUUGUUAGUUUAGUUGUUUGUAUUAGUUCGAGAAGGGACAUGAGGAUCACCCAUGUGGUUU”, the “apparent Kd” value under setting [3] is 71.8 nM and the “apparent Kd” value under setting [4] came to 58.9 nM.

Turning to “UGACGGAGCAGAGGAUAUUACAUGAGGAUCACCCAUGUAUGAACCAAUAGCUGGAAACAGCAAUGUAAGAAGGCUGCUCCGACA”, the “apparent Kd” value by setting is: under setting [3], 11.6 nM; under setting [4], 147 nM.

Consider “UCUGCUCGAGGAUAUACAUGAGGAUCACCCAUGUAUCCCUGUAGCAUGGCCUCAGGAUGUAGAAGGCGACGCUA”, for which the “apparent Kd” value is, setting by setting: under setting [3], 14.9 nM; under setting [4], 16.8 nM.

Consider “AGGACGGGUAAGAAGGCGUUCUCACAUGAGGAUCACCCAUGUCGAAGGAUGAGGAUAUUGGCCGAGGGUGGCGUUUUGUGACGA”, for which the “apparent Kd” value reads like this: under setting [1], 30.9 nM; under setting [2], 9.35 nM.

On to “UGGAGAAAUCAAGGAUAUGCUACCGUUUCGGUAGCAGAAGGUGAUCACAUGAGGAUCACCCAUGUAUGCAUGCGUGAGCGUGCU”, for which the “apparent Kd” value under setting [1] worked out at 46.4 nM and the “apparent Kd” value under setting [2] was determined as 289 nM.

In the case of “CCUAAGGACACAGGAUAUAGCGUCGUGGCUGGGCUCCAACGGCGAGCGGCGCUAGAAGGGUGACCACAUGAGGAUCACCCAUGU”, the “apparent Kd” value reads like this: under setting [1], 522 nM; under setting [2], 150 nM.

Regarding “CGCACACAUGAGGAUCACCCAUGUGAGGAUAUCAUGCUUCGUAGUAAACUACGAAGUGUGAGAAGGCACAUGUC”, the “apparent Kd” value by setting is: under setting [3], 31.2 nM; under setting [4], 102 nM.

Consider “GCAGUAUCAGGAUAUACAUGAGGAUCACCCAUGUGACUCCAUAGGAAGCUAUGUGGAUGUAGAAGGGAUCACUG”, for which the “apparent Kd” value by setting is: under setting [3], 54.6 nM; under setting [4], 183 nM.

Take “UAACAUGUCCGAGGAUAUCUGGAAACAUUUUCAAGAGAAGGCGGACAUGAGGAUCACCCAUGUCUCUCCUCAUCAACUACAAAU”: the “apparent Kd” value under setting [3] was determined as 8.61 nM and the “apparent Kd” value under setting [4] was determined as 57.5 nM.

“UUAUACGUUGAGGAUAUGCGAUUUAGUAUAGUUGUAGAAGGCGAUACAUGAGGAUCACCCAUGUUUAUGGGCAU”: the “apparent Kd” value reads like this: under setting [3], 328 nM; under setting [4], 257 nM.

As for “GCGUUGUACGAGAAGGCCAAUACAUGAGGAUCACCCAUGUUAAGUUGUUUUGGAGGAUAUCGAUCAUCUACAAUAAUGCAACGC”, the “apparent Kd” value was 6.74 nM under setting [3] and 6.03 nM under setting [4].

Consider “GAUUUACAUGAGGAUCACCCAUGUGAGGAUAUUGGGCUAGCAGAGUGAAUUCGCUGUCCAAGAAGGUACUGGAA”, for which the “apparent Kd” value runs as follows: under setting [3], 32.6 nM; under setting [4], 32.5 nM.

Regarding “AAGUCUGUACGAGGAUAUCAGUUGUAUCUAAAUUCAACAUGAGGAUCACCCAUGUUGCAAUAGGGUGAGAAGGCGUGUGGGCAA”, the “apparent Kd” value stood at 70.1 nM under setting [1] and 21.6 nM under setting [2].

For “CUGGUUCUCGUAGGAUAUGUAGGAUAUGCCUACAUGAGGAUCACCCAUGUUCGCAUGGCAGAAGGACAGAAGGACGAUCACCAG”, the “apparent Kd” value turned out to be 55.6 nM under setting [1] and 15.4 nM under setting [2].

Take “AUCAGCUCGUCAGGAUAUACGUCACUGCUUCGGCAGUGUGAAAAGAUCACAUGAGGAUCACCCAUGUAGAAGGGACGAGCUGAU”: the “apparent Kd” value is 9.15 nM under setting [3] and 120 nM under setting [4].

In the case of “AUAUGAUAGAUAGGAUAUACUAUGGUUGAAUAUGUAGAAGGAUCAAUAGGGAAAUGUACAUGAGGAUCACCCAUGUUAUGGAUU”, the “apparent Kd” value reads like this: under setting [1], 32.9 nM; under setting [2], 31.3 nM.

As to “UUUCCGCGAGGAUAUGCGGGCUGUGCUUUUCAUUUCUUACAACAUGAGGAUCACCCAUGUAGAAGGUGCUUCUU”, the “apparent Kd” value under setting [3] came out at 213 nM and the “apparent Kd” value under setting [4] came out at 189 nM.

In the case of “GCUGGACAAGGAUAUACAUAACGUGCUUCGGCACGAGAUCUACAUGAGGAUCACCCAUGUAGAAGGUGUCCAGC”, the “apparent Kd” value is 14.8 nM under setting [3] and 29.2 nM under setting [4].

Take “GUGUGUUGCGGGCAGGAUAUGUAUUUGAGUACAUGAGGAUCACCCAUGUGCGCCUGUUUCAGGCGACAGAAGGGCCUAUCGCGAC”: the “apparent Kd” value reads like this: under setting [1], 159 nM; under setting [2], 30.9 nM.

Take “CAGUACUGAGGAUAUACAUGAGGAUCACCCAUGUGUUCCAGCUAGGAAACUAGGAAAAGUAGAAGGCAGUACUG”: the “apparent Kd” value by setting is: under setting [3], 22.1 nM; under setting [4], 261 nM.

As for “UUAAAUCAUGUAGGAUAUGCAUGGCGAAGCUACGCAGAAGGACAUGAGGAUCACCCAUGUUCAAGCUACCGAGUUCGGUGGCAA”, the “apparent Kd” value reads like this: under setting [3], 23.3 nM; under setting [4], 148 nM.

For the sequence “CCGGAAAUGCAGGAUAUCGUAUCGGAUACGAUACGAGAAGGGUAUACAUGAGGAUCACCCAUGUGUCCUGCCGG”, the “apparent Kd” value under setting [3] came to 42.5 nM and the “apparent Kd” value under setting [4] amounted to 40.6 nM.

With “AGUUAAUAUCGAGGAUAUCCUCAUAAACAUGAGGAUCACCCAUGUUAACAUGGAGAAGGCGAUAUUAACAGCAUGUUACAUGCA”, the “apparent Kd” value is 268 nM under setting [1] and 20.2 nM under setting [2].

Regarding “UUUUAACAUGAGGAUCACCCAUGUGAGGAUAUCGAAAUUUAUAUUAAUAUUAAUAUAACGAGAAGGCACAUUUU”, the “apparent Kd” value by setting is: under setting [3], 52 nM; under setting [4], 70.2 nM.

As to “GGACGUCAGAUUAACAUGAGGAUCACCCAUGUCUUUUGACAUGAGGAUAUGGAUCCUAAUUGGAUCCAGAAGGCAUGGACGUCC”, the “apparent Kd” value under setting [1] came to 1120 nM and the “apparent Kd” value under setting [2] was determined as 94.9 nM.

As to “UAUUAAUGCAAGGAUAUGCUAUUAAUUUUUUUUGCAGAAGGUGCAACAUGAGGAUCACCCAUGUUUGAGGGUAU”, the “apparent Kd” value came out at 66.8 nM under setting [3] and 67.8 nM under setting [4].

For “AAUAAACUCACAGGAUAUAGCAGAGGUCGCGUGUACUUACAGGCGACUAUGCUAGAAGGGUGACCACAUGAGGAUCACCCAUGU”, the “apparent Kd” value is, setting by setting: under setting [1], 746 nM; under setting [2], 137 nM.

For “GGUUGUCAUCGUCGUCCUUUCGUUACAUGAGGAUCACCCAUGUAGGAUAUGCUGCAUUCGAUGUGGCAGAAGGGCAUGUGUGUU”, the “apparent Kd” value by setting is: under setting [3], 18.1 nM; under setting [4], 31.6 nM.

As for “AAAAAGUCAGGAUAUCCAAAAAAAAAAAAAAAAAAAAAAAAGGAGAAGGGACAUGAGGAUCACCCAUGUAAAAA”, the “apparent Kd” value under setting [3] was found to be 77.9 nM and the “apparent Kd” value under setting [4] was 85.3 nM.

As for “GCAAGUACGAGAGGAUAUUGACAUGAGGAUCACCCAUGUAUUUGGGAGUGUUCACUGAAUUCUUACGAGAAGGCUCGUACAUGC”, the “apparent Kd” value reads like this: under setting [3], 246 nM; under setting [4], 232 nM.

Regarding “GAUCUGAUAGGAUAUACAUGAGGAUCACCCAUGUGCGAGCUAGCGAAAGCUAGCUCAGGUAGAAGGGUCAGAUC”, the “apparent Kd” value amounted to 12 nM under setting [3] and 15.5 nM under setting [4].

In the case of “AGUUAAUAUCGAGGAUAUCCUCUGAAACAUGAGGAUCACCCAUGUAGAAUGGGAGAAGGCGAUAUUAACAGCAUGUUACAUGCA”, the “apparent Kd” value was determined as 111 nM under setting [1] and 48.6 nM under setting [2].

On to “GCCAUCGCAUGAGGAUAUGCUCCCGUUUCGGGAGCAGAAGGCAUGUGAUAACACAUGAGGAUCACCCAUGUAGUUAAGAUGGCA”, for which the “apparent Kd” value runs as follows: under setting [1], 5.31 nM; under setting [2], 4.45 nM.

Turning to “GGUCGAAAGUAAGGAUAUGCCUAGGAAACCUAGGCAGAAGGUACAUGAGGAUCACCCAUGUUAACGCAAAGCGAAUAAACGACC”, the “apparent Kd” value is, setting by setting: under setting [3], 18.6 nM; under setting [4], 27.4 nM.

Consider “GCCAUCGCAUGAGGAUAUGGCACCGUUUCGGUGCCAGAAGGCAUGUCUCUUGACAUGAGGAUCACCCAUGUAGUUAAGAUGGCA”, for which the “apparent Kd” value came out at 779 nM under setting [1] and 52 nM under setting [2].

Turning to “UUGGACGUCGUAGGAUAUGUAGGAUAUUCCUACAUGAGGAUCACCCAUGUUGACAUGGAAGAAGGACAGAAGGACGGUGUCCAU”, the “apparent Kd” value was 241 nM under setting [1] and 4.54 nM under setting [2].

Turning to “CACUCGUGUCUAGGAUAUGAGUGACAAGCGCGAGAUUUCCUCGCCGCUAGCUCAGAAGGAGACAUGAGGAUCACCCAUGUAAGG”, the “apparent Kd” value is, setting by setting: under setting [3], 90 nM; under setting [4], 24.4 nM.

With “UGCGGUUGAGGAUAUACGUAGAAAUAGAUUCAUGUAAAACUACAUGAGGAUCACCCAUGUAGAAGGCAAUCGCU”, the “apparent Kd” value is, setting by setting: under setting [3], 25.7 nM; under setting [4], 217 nM.

Regarding “CUACGCUAGGAGAAGGGCUAGAGUGUGAUAUAUUUGCCCGCGAGCACAUGAGGAUCACCCAUGUAGCAGGAUAUCCAAGCCGGU”, the “apparent Kd” value stood at 7.59 nM under setting [3] and 16.8 nM under setting [4].

For “GUUAAGGUAGGAUAUACGAUAAUAUAGGGUAGAGAUAUAACACAUGAGGAUCACCCAUGUAGAAGGACCAAUUG”, the “apparent Kd” value under setting [3] stood at 25.3 nM and the “apparent Kd” value under setting [4] turned out to be 75.2 nM.

Consider “UUUUAACAUGAGGAUCACCCAUGUGAGGAUAUCGAAAUUUAUAUUAAUAUUAUUUUAACGAGAAGGCACAUUUU”, for which the “apparent Kd” value was determined as 76.7 nM under setting [3] and 84.2 nM under setting [4].

With “AAUUAAUUGUAGAAGGUACUUAAUUAUGAUAUGUAAGGAUAUACGAUAUUAUAACGACAUGUAUGACAUGAGGAUCACCCAUGU”, the “apparent Kd” value amounted to 11.2 nM under setting [1] and 8.4 nM under setting [2].

“CAGCACAUGAGGAUCACCCAUGUGCAUCCAUCAUGUGCCGUGCAGGAUAUAGACCGCCGUCCAGUCUAGAAGGGCACCGAUGAC”: the “apparent Kd” value was determined as 159 nM under setting [3] and 75.1 nM under setting [4].

On to “GGGCUGUCAGGAUAUGGGCUCGGGCUCGAAAGGGCUCGGGCUCAGAAGGGACAUGAGGAUCACCCAUGUGGCCC”, for which the “apparent Kd” value under setting [3] is 35.7 nM and the “apparent Kd” value under setting [4] was determined as 32.8 nM.

“CGCACUUAUAGAGGAUAUGUUAAACAUGAGGAUCACCCAUGUGAUUUAGUAUCAAUAUUAGUGAAACAGAAGGCUAUUAGUGCG”: the “apparent Kd” value was found to be 13.3 nM under setting [3] and 12.9 nM under setting [4].

For “AAAAAGGCAGGAUAUACAUGAGGAUCACCCAUGUAAAGAAAAGAAAGAUCCAAAGAAAGUAGAAGGGCCAAAAA”, the “apparent Kd” value by setting is: under setting [3], 74.8 nM; under setting [4], 286 nM.

As to “CCCGAGGAAGGAUAUACAUGAGGAUCACCCAUGUGCGUUGGGACUGGCGUAGUCUUCAGUAGAAGGUCCGCGCC”, the “apparent Kd” value amounted to 18.5 nM under setting [3] and 17.5 nM under setting [4].

The term apparent Kd denotes a dissociation constant that holds for the conditions of the assay.
